Activity calls are given as the source filed them. The calls are words filed in the database; no cut-off is given here.
Legend:
Coagulation factor XI = Coagulation factor XI (Homo sapiens, UniProt P03951); test: Inhibition of factor 11a
Prothrombin = Prothrombin (Homo sapiens, UniProt P00734); test: Inhibition of thrombin
Coagulation factor X = Coagulation factor X (Homo sapiens, UniProt P00742); test: Inhibition of factor 10a
Plasma [1] = test: Anticoagulant activity in human plasma measured by activated […] time; format: functional
In short: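 Activated partial thromboplastin time in human plasma. Plasma was incubated with compound for 2 min. aPTT reagent was added and incubated 3 min. Prewarmed 30 mM CaCl2 was added and clotting was read up to 300 s. The concentration doubling clotting time was taken from the dose-response curve.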

Plasma [2] = test: Anticoagulant activity in human plasma measured by prothrombin time; format: functional
In short: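 Human plasma with compound prewarmed 3 min at 37 °C, then prewarmed thromboplastin reagent containing calcium added; clotting read over 300 s. Concentration doubling clotting time (2× PT) derived from dose-response curve.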

Homo sapiens [3] = organism: Homo sapiens; test: Selectivity for factor 11a over factor 10a
In short: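 Fold selectivity compared IC50s against factor XIa and factor Xa, both in Tris-HCl/NaCl/Tween 20 buffer at pH 7.4. FXIa: Glp-Pro-Arg-AMC, 50 nM enzyme, 50 µM substrate, 15-30 min at 30 °C. FXa: H-Pro-Phe-Arg-AMC at twice those concentrations, 60 min.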

Homo sapiens [4] = organism: Homo sapiens; test: Selectivity for factor 11a over thrombin
In short: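 IC50s against factor XIa and thrombin were compared as fold selectivity. Both enzymes used Glp-Pro-Arg-AMC, with 50 nM enzyme and 50 µM substrate in Tris-HCl/NaCl/0.02% Tween 20 at pH 7.4. Ten-point endpoint assays ran for 15-30 min at 30 °C with AMC fluorescence read at 355/460 nm. IC50 came from a one-site dose-response fit.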

Trypsin = Trypsin (Homo sapiens, UniProt P07477+P07478+P35030); test: Inhibition of trypsin; format: protein assay
In short: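 Trypsin activity was read with the fluorogenic substrate Glp-Pro-Arg-AMC. Conditions were 50 nM enzyme and 50 µM substrate in 100 mM Tris-HCl, 200 mM NaCl and 0.02% Tween 20 at pH 7.4. Ten-point dose-response endpoints were taken after 15-30 min at 30 °C. Released AMC was read at ex 355/em 460 nm, and IC50 came from a one-site nonlinear least-squares fit.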

Rattus norvegicus = test: Efficacy in rat venous thrombosis model assessed as reduction in thrombus weight at 0.25 mg/kg, iv; format: functional, organism-based; design: dose 0.25 mg/kg
In short: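 Intravenous infusion at 0.0625 or 0.25 mg/kg in 0.1 M NaOAc pH 4.0 vehicle, started 5 min before induction; clot isolated and weighed 10 min postchallenge. n = 9; Tukey-Kramer test versus vehicle.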

[5] = Half life in iv dosed rat; format: ADME, organism-based; settings: in vivo
[6] = Clearance in iv dosed rat; format: ADME, organism-based; settings: in vivo
[7] = molecular target: Vitamin K-dependent protein C (Homo sapiens, UniProt P04070); test: Inhibition of activated protein C
Chain of Vitamin K-dependent protein C (P04070 43-197 limits assumed): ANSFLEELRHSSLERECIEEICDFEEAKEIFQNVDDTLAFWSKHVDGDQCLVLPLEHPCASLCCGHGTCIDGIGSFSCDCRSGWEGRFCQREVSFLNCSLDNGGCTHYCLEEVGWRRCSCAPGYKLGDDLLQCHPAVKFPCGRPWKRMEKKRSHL
Chain of Vitamin K-dependent protein C (P04070 212-461 limits assumed): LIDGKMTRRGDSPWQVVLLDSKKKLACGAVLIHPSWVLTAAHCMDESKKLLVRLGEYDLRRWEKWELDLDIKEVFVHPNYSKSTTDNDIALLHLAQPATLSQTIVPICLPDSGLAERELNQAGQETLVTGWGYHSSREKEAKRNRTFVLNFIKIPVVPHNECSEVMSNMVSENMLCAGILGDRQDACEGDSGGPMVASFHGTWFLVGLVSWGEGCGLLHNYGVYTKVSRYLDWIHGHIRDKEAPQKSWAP

[8] = Volume of distribution in iv dosed rat; format: ADME, organism-based; settings: in vivo, read-out: Vdss
Plasma kallikrein = Plasma kallikrein (Homo sapiens, UniProt P03952); test: Inhibition of plasma kallikrein; format: cell-free
Chain of Plasma kallikrein (P03952 20-390 limits assumed): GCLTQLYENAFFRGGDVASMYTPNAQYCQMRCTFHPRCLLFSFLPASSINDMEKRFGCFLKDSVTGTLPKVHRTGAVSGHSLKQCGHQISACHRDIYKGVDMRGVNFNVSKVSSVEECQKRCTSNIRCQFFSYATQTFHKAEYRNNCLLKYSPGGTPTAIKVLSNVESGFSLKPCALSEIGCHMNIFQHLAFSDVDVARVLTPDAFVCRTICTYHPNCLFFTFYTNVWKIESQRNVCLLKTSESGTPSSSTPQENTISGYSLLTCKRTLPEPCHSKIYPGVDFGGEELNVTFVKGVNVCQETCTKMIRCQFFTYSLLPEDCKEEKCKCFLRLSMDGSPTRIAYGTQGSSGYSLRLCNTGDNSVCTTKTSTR
Chain of Plasma kallikrein (P03952 391-638 limits assumed): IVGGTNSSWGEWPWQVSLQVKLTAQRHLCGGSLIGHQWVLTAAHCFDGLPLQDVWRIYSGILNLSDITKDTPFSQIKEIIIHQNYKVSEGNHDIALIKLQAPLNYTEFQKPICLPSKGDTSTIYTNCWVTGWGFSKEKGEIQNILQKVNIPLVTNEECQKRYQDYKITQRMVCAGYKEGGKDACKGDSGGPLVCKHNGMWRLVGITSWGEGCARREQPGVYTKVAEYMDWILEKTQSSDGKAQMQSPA

Coagulation factor VII = molecular target: T1, Coagulation factor VII (Homo sapiens, UniProt P08709); test: Inhibition of factor 7a
T1 sequence (P08709 whole entry): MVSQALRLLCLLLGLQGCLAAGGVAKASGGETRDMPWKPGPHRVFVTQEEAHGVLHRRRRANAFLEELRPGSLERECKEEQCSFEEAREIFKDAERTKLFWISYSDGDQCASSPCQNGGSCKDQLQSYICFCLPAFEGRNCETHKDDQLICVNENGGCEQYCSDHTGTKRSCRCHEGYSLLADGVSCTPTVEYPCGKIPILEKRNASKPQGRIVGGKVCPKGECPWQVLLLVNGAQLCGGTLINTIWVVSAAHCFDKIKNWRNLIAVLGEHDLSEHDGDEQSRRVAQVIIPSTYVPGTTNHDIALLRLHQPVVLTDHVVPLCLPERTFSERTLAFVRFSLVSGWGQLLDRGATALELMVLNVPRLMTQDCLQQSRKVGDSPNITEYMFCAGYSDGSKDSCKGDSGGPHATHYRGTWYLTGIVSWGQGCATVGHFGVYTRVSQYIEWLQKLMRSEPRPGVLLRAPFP

Chain of Coagulation factor X (P00742 41-179 limits assumed): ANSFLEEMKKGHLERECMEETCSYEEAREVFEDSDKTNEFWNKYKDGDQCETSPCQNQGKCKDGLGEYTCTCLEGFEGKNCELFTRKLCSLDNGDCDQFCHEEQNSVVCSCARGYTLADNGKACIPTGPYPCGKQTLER
Chain of Coagulation factor X (P00742 235-488 limits assumed): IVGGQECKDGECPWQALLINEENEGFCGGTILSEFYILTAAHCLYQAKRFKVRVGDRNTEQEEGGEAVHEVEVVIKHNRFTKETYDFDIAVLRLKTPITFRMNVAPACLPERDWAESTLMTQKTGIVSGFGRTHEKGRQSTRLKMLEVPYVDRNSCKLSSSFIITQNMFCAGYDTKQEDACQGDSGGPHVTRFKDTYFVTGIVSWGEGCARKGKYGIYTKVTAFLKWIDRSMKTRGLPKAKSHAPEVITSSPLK
Chain of Coagulation factor XI (P03951 19-387 limits assumed): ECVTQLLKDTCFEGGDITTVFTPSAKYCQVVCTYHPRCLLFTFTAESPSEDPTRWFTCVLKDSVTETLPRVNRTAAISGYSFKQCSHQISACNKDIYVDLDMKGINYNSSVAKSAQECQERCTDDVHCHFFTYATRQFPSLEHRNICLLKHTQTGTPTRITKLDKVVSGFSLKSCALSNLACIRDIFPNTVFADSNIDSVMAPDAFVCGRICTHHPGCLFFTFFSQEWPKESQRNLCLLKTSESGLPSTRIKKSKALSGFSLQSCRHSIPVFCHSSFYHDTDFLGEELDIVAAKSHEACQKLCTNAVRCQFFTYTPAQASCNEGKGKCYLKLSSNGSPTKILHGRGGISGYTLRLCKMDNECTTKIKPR
Chain of Coagulation factor XI (P03951 388-625 limits assumed): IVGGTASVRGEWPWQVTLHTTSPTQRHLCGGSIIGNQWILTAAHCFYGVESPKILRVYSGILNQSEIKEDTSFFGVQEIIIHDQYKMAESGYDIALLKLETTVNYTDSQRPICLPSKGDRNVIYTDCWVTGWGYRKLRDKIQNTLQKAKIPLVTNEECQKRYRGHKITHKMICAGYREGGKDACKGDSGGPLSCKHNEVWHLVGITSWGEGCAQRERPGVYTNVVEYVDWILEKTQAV

SMILES | IC50 (Coagulation factor XI) [nM] | IC50 (Prothrombin) [nM] | IC50 (Coagulation factor X) [nM] | also measured
CC(C)[C@H](NC(=O)[C@H](CCCNC(N)=O)NC(=O)N[C@H](C)c1ccc(Br)cc1)C(=O)N[C@@H](CCCNC(=N)N)C(=O)c1nccs1 | 30 | 1100 | 1900 | 2aPTT (Plasma [1]): 1.35 µM; 2PT (Plasma [2]): 48.6 µM
CC(C)[C@H](NC(=O)[C@H](Cc1ccccc1)NNC(=O)c1ccco1)C(=O)N[C@@H](CCCNC(=N)N)C(=O)c1nccs1 | 2200 |  |  | 
CC(C)[C@H](NC(=O)[C@H](Cc1ccccc1)NNC(=O)NCc1ccc(F)cc1)C(=O)N[C@@H](CCCNC(=N)N)C(=O)c1nccs1 | 160 | 4300 |  | 
CC(C)[C@H](NC(=O)[C@H](Cc1cccnc1)NC(=O)N[C@H](C)c1ccc(F)cc1)C(=O)N[C@@H](CCCN=C(N)N)C(=O)c1nccs1 | 28 | 523 |  | 
CC(C)[C@H](NC(=O)[C@H](CC(N)=O)NC(=O)N[C@H](C)c1ccc(Br)cc1)C(=O)N[C@@H](CCCNC(=N)N)C(=O)c1nccs1 | 8 | 400 | 1600 | 2aPTT (Plasma [1]): 0.56 µM; 2PT (Plasma [2]): 26.3 µM
CC(C)[C@H](NC(=O)[C@H](Cc1ccc(O)cc1)NC(=O)N[C@H](C)c1ccc(Br)cc1)C(=O)N[C@@H](CCCNC(=N)N)C(=O)c1nccs1 |  |  |  | IC50 (Trypsin): 12 nM; Selectivity ratio (Homo sapiens [3]): 267; Activity (Rattus norvegicus): Active; 2aPTT (Plasma [1]): 2.4 µM; Selectivity ratio (Homo sapiens [4]): 340; 2PT (Plasma [2]): 25 µM
CC(C)[C@H](NC(=O)[C@H](Cc1ccc(O)cc1)NC(=O)N[C@H](C)c1ccc(Br)cc1)C(=O)N[C@@H](CCCN=C(N)N)C(=O)c1nccs1 | 6 | 2040 | 1600 | half-life [5]: 45 min; clearance [6]: 32 mL/min/kg; IC50 [7]: 20700 nM; Vd [8]: 0.236 L/kg; IC50 (Plasma kallikrein): 10 nM; IC50 (Coagulation factor VII): 38000 nM
CC(C)C[C@H](NC(=O)NCc1ccc(Cl)c(Cl)c1)C(=O)N[C@@H](Cc1ccc(O)cc1)C(=O)N[C@@H](CCCNC(=N)N)C(=O)c1nccs1 | 200 | 1000 | 1700 | 
CC(C)C[C@H](NC(=O)NCc1ccc(Cl)c(Cl)c1)C(=O)N[C@H](C(=O)N[C@@H](CCCN=C(N)N)C(=O)c1nccs1)C(C)C | 63 | 876 | > 20000 | 
CC(C)C[C@H](NC(=O)NCc1ccc(Cl)c(Cl)c1)C(=O)N[C@H](C(=O)N[C@@H](CCCNC(=N)N)C(=O)c1nccs1)C1CCCCC1 | 340 | 7700 | > 200000 | 
CC(C)[C@H](NC(=O)[C@@H](NC(=O)N[C@H](C)c1ccc(Br)cc1)C1CCCCC1)C(=O)N[C@@H](CCCNC(=N)N)C(=O)c1nccs1 | 10 | 976 | 2700 | 2aPTT (Plasma [1]): 15.4 µM; 2PT (Plasma [2]): 178.6 µM
CC(C)[C@H](NC(=O)[C@H](Cc1ccccc1)NNS(=O)(=O)c1ccc(Cl)c(Cl)c1)C(=O)N[C@@H](CCCNC(=N)N)C(=O)c1nccs1 | 2300 |  |  | 
CC(C)[C@H](NC(=O)[C@H](CCCN=C(N)N)NC(=O)N[C@H](C)c1ccc(Br)cc1)C(=O)N[C@@H](CCCN=C(N)N)C(=O)c1nccs1 | 7 | 440 | 250 | 
CC(C)C[C@H](NC(=O)NCc1ccc(Cl)c(Cl)c1)C(=O)N[C@@H](Cc1ccccc1)C(=O)N[C@@H](CCCN=C(N)N)C(=O)c1nccs1 | 710 | 27000 | 8500 | 
CC(C)[C@H](NC(=O)[C@H](Cc1cccnc1)NC(=O)N[C@H](C)c1ccc(Br)cc1)C(=O)N[C@@H](CCCNC(=N)N)C(=O)c1nccs1 | 12 | 1400 | 1400 | Selectivity ratio (Homo sapiens [3]): 200; 2aPTT (Plasma [1]): 2.4 µM; 2PT (Plasma [2]): 31 µM

Now from value to compound, other results behind:

IC50 (Coagulation factor XI) [nM] | IC50 (Prothrombin) [nM] | IC50 (Coagulation factor X) [nM] | SMILES | also measured
920 | 10000 | 22000 | CC(C)C[C@H](NC(=O)NCc1ccc(Cl)c(Cl)c1)C(=O)N[C@@H](C)C(=O)N[C@@H](CCCNC(=N)N)C(=O)c1nccs1 | 
9200 | 12000 | > 200000 | CC(C)C[C@H](NC(=O)NCc1ccc(Cl)c(Cl)c1)C(=O)N[C@H](C(=O)N[C@@H](CCCN=C(N)N)C(=O)c1nccs1)C(C)(C)C | 
2600 |  |  | CC(C)[C@H](NC(=O)[C@H](Cc1ccccc1)NNC(=O)Cc1ccco1)C(=O)N[C@@H](CCCNC(=N)N)C(=O)c1nccs1 | 
132 | 5600 | 14900 | CC(C)[C@H](NC(=O)[C@@H](NC(=O)N[C@@H](C)c1ccc(Br)cc1)C1CCCCC1)C(=O)N[C@@H](CCCN=C(N)N)C(=O)c1nccs1 | 
114 | 3100 | > 20000 | CC(C)C[C@H](NC(=O)NCc1ccc(F)cc1)C(=O)N[C@H](C(=O)N[C@@H](CCCNC(=N)N)C(=O)c1nccs1)C(C)C | 
45 | 386 | 13000 | CC(C)C[C@H](NC(=O)NCc1ccc(Cl)cc1Cl)C(=O)N[C@H](C(=O)N[C@@H](CCCN=C(N)N)C(=O)c1nccs1)C(C)C | 
76 | 2600 | 85000 | CCC(C)[C@H](NC(=O)[C@H](CC(C)C)NC(=O)NCc1ccc(Cl)c(Cl)c1)C(=O)N[C@@H](CCCN=C(N)N)C(=O)c1nccs1 (some centres undefined) | 
10 | 1400 | 15000 | CC(C)C[C@H](NC(=O)NC(C)c1ccc(Br)cc1)C(=O)N[C@H](C(=O)N[C@@H](CCCNC(=N)N)C(=O)c1nccs1)C(C)C (some centres undefined) | Selectivity ratio (Homo sapiens [3]): 1500; Selectivity ratio (Homo sapiens [4]): 140
356 |  |  | CC(C)C[C@H](NC(=O)OCc1ccccc1)C(=O)N[C@H](C(=O)N[C@@H](CCCN=C(N)N)C(=O)c1nccs1)C(C)C | 
1920 | 935 | > 20000 | CC(C)[C@H](NC(=O)[C@H](Cc1ccccc1)NNC(=O)Nc1ccccc1)C(=O)N[C@@H](CCCNC(=N)N)C(=O)c1nccs1 | 
90 | 6700 | 14200 | CC(C)[C@H](NC(=O)[C@H](Cc1ccccc1)NNC(=O)NCc1ccc(Cl)c(Cl)c1)C(=O)N[C@@H](CCCNC(=N)N)C(=O)c1nccs1 | 
 | > 200000 | > 200000 | CC(=O)N[C@@H](CC(C)C)C(=O)N[C@H](C(=O)N[C@@H](CCCN=C(N)N)C(=O)c1nccs1)C(C)C | 
258 | 2100 | 14300 | CCOC(=O)C(Cc1ccccc1)NC(=O)NN[C@@H](Cc1ccccc1)C(=O)N[C@H](C(=O)N[C@@H](CCCNC(=N)N)C(=O)c1nccs1)C(C)C (some centres undefined) | 
136 | 2800 | > 20000 | CC(C)C[C@H](NC(=O)NCc1ccccc1)C(=O)N[C@H](C(=O)N[C@@H](CCCNC(=N)N)C(=O)c1nccs1)C(C)C | 
533 | 606 |  | CC(C)[C@H](NC(=O)[C@H](Cc1cccnc1)NC(=O)N[C@@H](C)c1ccc(F)cc1)C(=O)N[C@@H](CCCNC(=N)N)C(=O)c1nccs1 | 
29 | 710 | 2100 | CC(C)[C@H](NC(=O)[C@H](Cc1c[nH]c2ccccc12)NC(=O)N[C@H](C)c1ccc(Br)cc1)C(=O)N[C@@H](CCCNC(=N)N)C(=O)c1nccs1 | 
403 | 2100 | 15400 | CCOC(=O)C(CC(C)C)NC(=O)NN[C@@H](Cc1ccccc1)C(=O)N[C@H](C(=O)N[C@@H](CCCNC(=N)N)C(=O)c1nccs1)C(C)C (some centres undefined) | 
